Screens from PubChem.
S1P4 ag = S1P4 receptor agonists, primary screen, cell-based; activation, % at 4.98 µM; S1P4-expressing cell line, agonist reporter assay; Sphingosine 1-phosphate receptor 4 (Homo sapiens), O95977; 220,000 tested, 0.35% active; AID 1509, 2009; in the data active = activation above about 11%
NPY2 pot ag = NPY-Y2 potentiators or agonists, primary screen, cell-based; Neuropeptide Y receptor type 2 (Homo sapiens), P49146; cells expressing NPY-Y2, potentiator/agonist read-out; activation, % at 3.6 µM; 220,000 tested, 0.45% active; in the data active = activation above about 27%;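 note: cells stimulated with NPY near EC25 plus isoproterenol at EC100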
Target sequence (P49146 whole entry, looked up): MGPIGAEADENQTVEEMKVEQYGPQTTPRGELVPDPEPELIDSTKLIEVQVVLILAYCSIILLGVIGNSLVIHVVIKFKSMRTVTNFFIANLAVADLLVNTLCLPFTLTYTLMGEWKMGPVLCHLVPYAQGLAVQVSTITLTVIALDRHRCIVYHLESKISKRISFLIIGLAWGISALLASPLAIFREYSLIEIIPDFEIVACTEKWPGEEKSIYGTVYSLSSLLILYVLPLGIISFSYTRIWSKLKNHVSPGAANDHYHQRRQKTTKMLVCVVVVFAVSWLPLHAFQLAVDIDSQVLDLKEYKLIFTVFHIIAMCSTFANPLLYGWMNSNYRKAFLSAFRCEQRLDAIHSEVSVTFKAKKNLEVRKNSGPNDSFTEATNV
NPY-Y1 antag = NPY-Y1 receptor antagonists, primary screen, cell-based; HEK293-CNG Y1 cells, membrane potential fluorescence; NPY at EC95, then isoproterenol; Neuropeptide Y receptor type 1 (Homo sapiens), P25929; inhibition, % at 3.6 µM; AID 1040, 2008; 200,000 tested, 1% active;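 active = inhibition above the campaign mean inhibition of all tested compounds plus 3 SD, cut at about 20% in these data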
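Material: HEK293 cells co-expressing NPY Y1 receptor and cyclic-nucleotide gated channel. Timing: compound incubation 1 h at room temperature, readout 45 min post-stimulation. Signal: fluorescence, membrane potential probe.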
NPY Y2 blocker = NPY-Y2 receptor antagonists, primary screen, cell-based. NPY-Y2 expressing cells, antagonist mode. inhibition, % at 2.7 µM. 140,000 tested, 0.99% active. AID 793, 2007; in the data active = inhibition above about 17%
NPY-Y1 PAM-ag = NPY-Y1 receptor potentiators or agonists, primary screen, cell-based | Neuropeptide Y receptor type 1 (Homo sapiens), P25929 | NPY-Y1 expressing cells, potentiator/agonist activation | activation, % at 3.6 µM | 220,000 tested, 0.37% active | AID 1304, 2008; in the data active = activation above about 33%, passing the limit was not always enough;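 note: cells stimulated with NPY at EC10 then isoproterenol at EC100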
S1P4 antag = S1P4 receptor antagonists, primary screen, cell-based; 220,000 tested, 0.26% active; inhibition, % at 4.98 µM; Sphingosine 1-phosphate receptor 4 (Homo sapiens), O95977; S1P4-expressing cells, antagonist mode, reporter read-out; in the data active = inhibition above about 29%
A number is an active result. Most compounds without a hit are left out; they make up all but 2.4% or so of the library.

For COc1ccc2c(c1)CCCC21NC(=O)NC1=O (configuration not stated) the results were S1P4 ag inactive, NPY2 pot ag inactive, NPY-Y1 antag inactive, NPY Y2 blocker inactive, NPY-Y1 PAM-ag inactive and S1P4 antag inactive.
Cc1ccc(N=C2SC(C(=O)Nc3ccc(OC(F)(F)F)cc3)C(N)=C2C(=O)Nc2c(C)cc(C)cc2C)cc1 (configuration not stated) was read as S1P4 ag inactive, NPY2 pot ag 37, NPY-Y1 antag inactive, NPY Y2 blocker inactive, NPY-Y1 PAM-ag inactive and S1P4 antag inactive.
COc1ccc(-c2cc(C(F)(F)F)n3nc(C(=O)Nc4c(C)n(C)n(-c5ccccc5)c4=O)cc3n2)cc1 was read as S1P4 ag inactive, NPY2 pot ag inactive, NPY-Y1 antag inactive, NPY-Y1 PAM-ag inactive and S1P4 antag inactive.
For O=C(Nc1ccc(-n2ccc(C(F)(F)F)n2)cc1)Nc1cccc(Cl)c1 the results were S1P4 ag inactive, NPY2 pot ag 39.6, NPY-Y1 PAM-ag 51.6 and S1P4 antag inactive.
Screening Cc1cc(C(=O)CSc2nnc(Cc3ccccc3)o2)c(C)n1Cc1ccc2c(c1)OCO2 returned S1P4 ag inactive, NPY2 pot ag inactive, NPY-Y1 antag inactive, NPY Y2 blocker inactive, NPY-Y1 PAM-ag inactive and S1P4 antag inactive.
Screening C#CC(=O)N(c1cccc(OC)c1)C(C(=O)NC1CCCC1)c1cccs1 (configuration not stated) returned S1P4 ag inactive, NPY2 pot ag 47, NPY-Y1 antag inactive, NPY Y2 blocker inactive, NPY-Y1 PAM-ag 55 and S1P4 antag 30.
`CN(C)c1ccc(N=C/C=C2/N(C)c3ccccc3C2(C)C)cc1` gave S1P4 ag inactive, NPY2 pot ag inactive, NPY-Y1 antag inactive, NPY Y2 blocker inactive, NPY-Y1 PAM-ag inactive and S1P4 antag inactive.
CN(C(=O)COC(=O)c1ccc2[nH]c3c(c2c1)CCCC3)C1CCS(=O)(=O)C1 (configuration not stated) was read as S1P4 ag inactive, NPY2 pot ag inactive, NPY-Y1 antag inactive, NPY-Y1 PAM-ag inactive and S1P4 antag inactive.
Screening O=C(Nc1ccc2ccccc2c1)C(c1ccccc1)C1CCCC1 (configuration not stated) returned S1P4 ag inactive, NPY2 pot ag inactive, NPY-Y1 antag 33, NPY Y2 blocker 22, NPY-Y1 PAM-ag inactive and S1P4 antag inactive.
O=C1C(NS(=O)(=O)c2cccs2)=C(N2CCN(Cc3ccccc3)CC2)C(=O)c2ccccc21 was read as S1P4 ag inactive, NPY2 pot ag 40, NPY-Y1 PAM-ag 60 and S1P4 antag inactive.
For CN(C)CCOc1nc(-c2ccccc2)nc2c1oc1ccccc12 the results were S1P4 ag inactive, NPY2 pot ag 69, NPY-Y1 antag inactive, NPY Y2 blocker inactive, NPY-Y1 PAM-ag 59 and S1P4 antag inactive.
Cc1cccc2nc3c(nc12)-c1ccccc1C3=O was read as S1P4 ag inactive, NPY2 pot ag inactive, NPY-Y1 PAM-ag inactive and S1P4 antag inactive.
CCOC(=O)c1c(NC(=O)CSc2ncccn2)sc2c1CCN(Cc1ccccc1)C2 was read as S1P4 ag inactive, NPY2 pot ag inactive, NPY-Y1 antag 32.9, NPY Y2 blocker 17.4, NPY-Y1 PAM-ag inactive and S1P4 antag inactive.
`CC1=C/C(=N\OS(=O)(=O)c2ccccc2)C(C(C)C)=CC1=O` gave S1P4 ag inactive, NPY2 pot ag 31, NPY-Y1 antag inactive, NPY Y2 blocker inactive, NPY-Y1 PAM-ag inactive and S1P4 antag inactive.
CC1CCN(c2nc(-c3ccncc3)nc3ccccc23)CC1 was read as S1P4 ag inactive, NPY2 pot ag inactive, NPY-Y1 antag 31.0, NPY Y2 blocker 29.5, NPY-Y1 PAM-ag inactive and S1P4 antag inactive.
`CC(=O)Nc1nonc1-c1nc2ccccc2n1CCC(C)C` gave S1P4 ag inactive, NPY2 pot ag inactive, NPY-Y1 antag 42.8, NPY Y2 blocker 17.8, NPY-Y1 PAM-ag inactive and S1P4 antag inactive.
`Cc1ccc(C2=C/C(=C/c3cccs3)C(=O)O2)cc1` gave S1P4 ag inactive, NPY2 pot ag inactive, NPY-Y1 antag inactive, NPY Y2 blocker inactive, NPY-Y1 PAM-ag inactive and S1P4 antag inactive.
`O=C(NNc1ccc(Cl)nn1)c1ccc(Cl)cc1` gave S1P4 ag inactive, NPY2 pot ag inactive, NPY-Y1 antag inactive, NPY Y2 blocker inactive, NPY-Y1 PAM-ag inactive and S1P4 antag inactive.
For CCOc1ccccc1CN(CCc1ccc2c(c1)OCO2)Cc1ccccn1 the results were S1P4 ag inactive, NPY2 pot ag inactive, NPY-Y1 antag 30, NPY Y2 blocker inactive, NPY-Y1 PAM-ag inactive and S1P4 antag inactive.
Screening CN=c1scc(-c2ccccc2F)n1/N=C/c1ccc(O)c(O)c1O returned S1P4 ag inactive, NPY2 pot ag 28.8, NPY-Y1 antag inactive, NPY-Y1 PAM-ag 41.5 and S1P4 antag inactive.
For CN(C1=C(NC(=O)c2ccc(Cl)cc2)C(=O)c2ccccc2C1=O)c1ccccc1 the results were S1P4 ag inactive, NPY2 pot ag 71.5, NPY-Y1 antag inactive, NPY Y2 blocker inactive, NPY-Y1 PAM-ag 56.5 and S1P4 antag inactive.
Screening Cn1cc2cc([N+](=O)[O-])ccc2n1 returned S1P4 ag inactive, NPY2 pot ag inactive, NPY-Y1 antag inactive, NPY-Y1 PAM-ag inactive and S1P4 antag inactive.
Screening COc1ccc2c(c1OC)C(=O)N(c1ccc(C)cc1)C2=O returned S1P4 ag inactive, NPY2 pot ag inactive, NPY-Y1 antag inactive, NPY-Y1 PAM-ag inactive and S1P4 antag inactive.
Screening CCC(=O)Nc1nonc1-c1nc2ccccc2n1CCC(C)C returned S1P4 ag inactive, NPY2 pot ag inactive, NPY-Y1 antag inactive, NPY Y2 blocker inactive, NPY-Y1 PAM-ag inactive and S1P4 antag inactive.
CN(C)/N=C/c1ccc(P(c2ccc(/C=N/N(C)C)o2)c2ccc(/C=N/N(C)C)o2)o1 was read as S1P4 ag inactive, NPY2 pot ag inactive, NPY-Y1 antag inactive, NPY-Y1 PAM-ag inactive and S1P4 antag inactive.
`CCOc1ccc2c(c1)sc(N)[n+]2Cc1cc(C)cc2cccnc12` gave S1P4 ag inactive, NPY2 pot ag inactive, NPY-Y1 antag 51.9, NPY Y2 blocker 41.8, NPY-Y1 PAM-ag inactive and S1P4 antag inactive.
Screening CN1CCN(C2=C(NS(=O)(=O)c3cccs3)C(=O)c3ccccc3C2=O)CC1 returned S1P4 ag inactive, NPY2 pot ag inactive, NPY-Y1 PAM-ag inactive and S1P4 antag inactive.
`COc1ccc(NC(=O)Cn2c(CCC(=O)O)ccc2-c2ccc(C)cc2)cc1` gave S1P4 ag inactive, NPY2 pot ag inactive, NPY-Y1 antag inactive, NPY-Y1 PAM-ag inactive and S1P4 antag inactive.
`COc1ccc(NC(=O)/C(Cl)=C(/Cl)S(=O)Cc2ccc(Cl)cc2)cn1` (configuration not stated) gave S1P4 ag inactive, NPY2 pot ag inactive, NPY-Y1 antag inactive, NPY-Y1 PAM-ag inactive and S1P4 antag 52.
Screening CC/C(=N\Nc1ccccc1[N+](=O)[O-])c1ccc(O)cc1 returned S1P4 ag inactive, NPY2 pot ag 47, NPY-Y1 antag inactive, NPY-Y1 PAM-ag 74 and S1P4 antag inactive.
